The values that follow come from ChEMBL document CHEMBL3259652, “Design and synthesis of novel 5,6-disubstituted pyridine-2,3-dione-3-thiosemicarbazone derivatives as potential anticancer agents” (Eur J Med Chem, 2014).

Holding throughout (type): functional, cell-based
One assay has as its system MCF7. In words: Antiproliferative activity against human MCF7 cells after 72 hrs by MTT assay. The following applies: MCF7, 72 h. The essentials: (§1)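 Log-phase cells seeded at 2 × 10⁴ cells/ml, 24 h at 37 °C in 5% CO₂, then exposed to compounds for 72 h at 37 °C. MTT (5 mg/ml) added for 4 h, medium discarded, formazan dissolved in DMSO, absorbance read at 570 nm. Each concentration in triplicate, experiment repeated three times. IC50 from dose-response curves of inhibition ratio versus untreated control.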

Another assay relates to HCT-116. The assay is described as follows: Antiproliferative activity against human HCT116 cells after 72 hrs by MTT assay. Particulars: HCT-116, 72 h. The essentials: as §1
Background: Tetrazolium dyes change colour on reduction, which living cells bring about.

Assay [1] is described as follows: Antiproliferative activity against human Bel7402 cells after 72 hrs by MTT assay. Particulars: Bel-7402, 72 h. The essentials:
as §1

The structures appear in SMILES notation.

What is called IC50 is the point on the concentration scale where inhibition reaches its midpoint. Low readings indicate greater potency, high ones weaker potency. With `Cc1ccccc1NC1=C/C(=N/NC(N)=S)C(=O)N=C1Nc1ccccc1C`, the IC50 was determined as 0.58 µM in the assay with MCF7, 1.52 µM in the assay with HCT-116 and 1.71 µM in assay [1].
The corresponding values for `Cc1cccc(NC2=C/C(=N/NC(N)=S)C(=O)N=C2Nc2cccc(C)c2)c1` are 0.15 µM, 8.65 µM and 2.73 µM.
For `Cc1ccc(NC2=C/C(=N/NC(N)=S)C(=O)N=C2Nc2ccc(C)cc2)cc1`, the concentration for half-maximal inhibition (IC50) in the assay on MCF7 worked out at 3.06 µM; with HCT-116, 7.04 µM; in assay [1], 4.33 µM.
Regarding `NC(=S)N/N=C1/C=C(Nc2ccccc2Cl)C(Nc2ccccc2Cl)=NC1=O`, the IC50 was found to be 3.49 µM in the assay with MCF7, 3.54 µM in the assay with HCT-116 and 3.42 µM in assay [1].
For `NC(=S)N/N=C1/C=C(Nc2cccc(Cl)c2)C(Nc2cccc(Cl)c2)=NC1=O`, the IC50 in the assay on MCF7 stood at 0.63 µM; with HCT-116, 3.38 µM; in assay [1], 2.19 µM.
As for `NC(=S)N/N=C1/C=C(Nc2ccc(Cl)cc2)C(Nc2ccc(Cl)cc2)=NC1=O`, the IC50 in the assay with MCF7 was 1.37 µM; in the assay on HCT-116, 0.19 µM; in assay [1] it was 0.82 µM.
Take `COc1ccccc1NC1=C/C(=N/NC(N)=S)C(=O)N=C1Nc1ccccc1OC`: the IC50 in the assay with MCF7 is 10.2 µM; in the assay with HCT-116 it was 20.8 µM; in assay [1], 13.4 µM.
Consider `COc1cccc(NC2=C/C(=N/NC(N)=S)C(=O)N=C2Nc2cccc(OC)c2)c1`, for which the half-maximal inhibitory concentration (IC50) with MCF7 was over 50 µM.
Take `COc1ccc(NC2=C/C(=N/NC(N)=S)C(=O)N=C2Nc2ccc(OC)cc2)cc1`: the IC50 in the assay with MCF7 is 10.4 µM; in the assay with HCT-116, 22.4 µM; in assay [1] it was 17.8 µM.
The like results for `CCOc1ccc(NC2=C/C(=N/NC(N)=S)C(=O)N=C2Nc2ccc(OCC)cc2)cc1` were, in that order, 13.7 µM, 21.3 µM and 31 µM.
The corresponding values for `NC(=S)N/N=C1/C=C(Nc2ccc(F)cc2)C(Nc2ccc(F)cc2)=NC1=O` are 1.12 µM, 3.72 µM and 3.66 µM.
`NC(=S)N/N=C1/C=C(Nc2ccc(Br)cc2)C(Nc2ccc(Br)cc2)=NC1=O`: the IC50 with MCF7 came out at 2.58 µM; with HCT-116, 2.15 µM; in assay [1], 5.84 µM.
Turning to `NC(=S)N/N=C1/C=C(Nc2cccc([N+](=O)[O-])c2)C(Nc2cccc([N+](=O)[O-])c2)=NC1=O`, the figures for the half-inhibitory concentration (IC50) (in the assay on MCF7; with HCT-116; in assay [1]) were 11.1 µM, 19.4 µM and 8.11 µM, respectively.
The corresponding values for `NC(=S)N/N=C1/C=C(Nc2ccccc2)C(Nc2ccccc2)=NC1=O` are 7.11 µM, 24.7 µM and 11.9 µM.
In the case of `Cc1ccccc1NC1=C/C(=N/N=C(\N)SCc2ccccc2)C(=O)N=C1Nc1ccccc1C`, the half-maximal inhibitory concentration (IC50) worked out at 16.3 µM with MCF7, 13.8 µM with HCT-116 and 17.1 µM in assay [1].
The like results for `Cc1cccc(NC2=C/C(=N/N=C(\N)SCc3ccccc3)C(=O)N=C2Nc2cccc(C)c2)c1` were, in that order, 9.34 µM, 12.8 µM and 8.72 µM.
For `Cc1ccc(NC2=C/C(=N/N=C(\N)SCc3ccccc3)C(=O)N=C2Nc2ccc(C)cc2)cc1`, the values for the concentration for half-maximal inhibition (IC50) (in the assay on MCF7; in the assay with HCT-116; in assay [1]) were 13.4 µM, 8.27 µM and 7.68 µM, respectively.
As for `N/C(=N\N=C1\C=C(Nc2cccc(Cl)c2)C(Nc2cccc(Cl)c2)=NC1=O)SCc1ccccc1`, the IC50 was determined as 15.2 µM in the assay on MCF7, 11.7 µM in the assay with HCT-116 and 7.16 µM in assay [1].
Regarding `N/C(=N\N=C1\C=C(Nc2ccc(Cl)cc2)C(Nc2ccc(Cl)cc2)=NC1=O)SCc1ccccc1`, the half-inhibitory concentration (IC50) in the assay with MCF7 turned out to be 7.72 µM; with HCT-116, 9.6 µM; in assay [1] it was 17.3 µM.
`N/C(=N\N=C1\C=C(Nc2ccc(F)cc2)C(Nc2ccc(F)cc2)=NC1=O)SCc1ccccc1`: the values for the IC50 (in the assay on MCF7; in the assay with HCT-116; in assay [1]) were 7.58 µM, 11.5 µM and 7.69 µM, respectively.
Turning to `COc1ccccc1NC1=C/C(=N/N=C(\N)SCc2ccccc2)C(=O)N=C1Nc1ccccc1OC`, the IC50 with MCF7 was found to be 8.34 µM; in the assay with HCT-116 it was 14.5 µM; in assay [1], 13.1 µM.
As for `O=c1[nH]cc(F)c(=O)[nH]1` [FLUOROURACIL], the results for the IC50 (with MCF7; in the assay on HCT-116; in assay [1]) were 7.08 µM, 10.5 µM and 11.1 µM, respectively.
